Reference: paper PMC6331054 (Bioorganic & medicinal chemistry, 2018)

Columns and labels:
[1] = target: T1, RALDH2 activity (ATRA synthesis) in living intact chick choroids (Gallus gallus, UniProt O93344); test: RALDH2 activity after incubation of living, intact choroids in organ culture; format: cell-based; conditions: organ culture 24 hrs
T1 sequence (O93344 1-518): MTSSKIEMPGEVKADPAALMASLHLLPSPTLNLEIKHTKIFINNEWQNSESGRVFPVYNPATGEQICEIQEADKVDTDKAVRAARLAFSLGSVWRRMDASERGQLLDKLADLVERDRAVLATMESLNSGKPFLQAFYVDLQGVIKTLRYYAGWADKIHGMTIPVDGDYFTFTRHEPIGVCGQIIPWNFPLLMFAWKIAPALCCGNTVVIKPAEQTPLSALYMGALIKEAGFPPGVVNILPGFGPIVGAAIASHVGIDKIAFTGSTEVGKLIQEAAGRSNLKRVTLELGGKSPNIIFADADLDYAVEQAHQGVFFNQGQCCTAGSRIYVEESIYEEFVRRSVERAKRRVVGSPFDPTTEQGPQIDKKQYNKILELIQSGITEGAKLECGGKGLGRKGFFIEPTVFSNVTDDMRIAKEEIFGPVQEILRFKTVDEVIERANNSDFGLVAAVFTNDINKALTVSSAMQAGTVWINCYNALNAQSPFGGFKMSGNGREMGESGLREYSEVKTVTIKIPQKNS
In short: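 Choroids from 4-day recovering or contralateral control eyes of male White Leghorn chicks (8 mm posterior punch) were cultured one per well in N2 medium with test compound (methods: 0.01–5 μM; legend: 0.01–10 μM) or DMSO for 24 hrs at 37°C, 5% CO2. Cytosol (100,000g, 1 hr) was incubated with NAD+ and 25 μM all-trans-retinaldehyde for 30 min at 37°C, with methanol stop and HPLC quantification of ATRA.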

[2] = target: T2, recombinant chicken RALDH2 (Gallus gallus, UniProt O93344); test: Fluorescence-based NADH assay of RALDH activity with retinaldehyde as substrate; format: biochemical
T2 sequence (O93344 1-518): T1 sequence (O93344 1-518)

[3] = target: T3, recombinant human mitochondrial ALDH2 (hALDH2) (Homo sapiens, UniProt P05091); format: biochemical; conditions: read-out: KI (Morrison); Morrison equation; ALDH2 4.43 μM
T3 sequence (P05091 18-517): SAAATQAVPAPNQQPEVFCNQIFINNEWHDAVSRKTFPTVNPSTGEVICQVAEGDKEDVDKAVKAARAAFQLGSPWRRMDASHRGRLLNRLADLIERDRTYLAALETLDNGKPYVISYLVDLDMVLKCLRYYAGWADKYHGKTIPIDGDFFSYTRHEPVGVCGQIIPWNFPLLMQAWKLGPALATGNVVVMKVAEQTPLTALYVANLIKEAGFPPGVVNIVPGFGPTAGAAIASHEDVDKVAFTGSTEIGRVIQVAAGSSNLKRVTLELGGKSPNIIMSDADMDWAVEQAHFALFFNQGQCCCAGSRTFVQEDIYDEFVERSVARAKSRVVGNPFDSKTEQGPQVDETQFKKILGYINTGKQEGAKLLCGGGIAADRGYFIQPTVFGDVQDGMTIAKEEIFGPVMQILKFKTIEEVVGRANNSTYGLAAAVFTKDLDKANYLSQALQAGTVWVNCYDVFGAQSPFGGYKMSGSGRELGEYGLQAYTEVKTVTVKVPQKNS
In short: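 Cobalt-purified recombinant hALDH2 (4.5 μM in Hepes pH 8.5/KCl/EDTA dialysis buffer plus 1 mM TCEP) in 20 mM Hepes pH 8.3, 150 mM KCl, 1 mM EDTA, 2 mM DTT, 5 mM propionaldehyde, 25°C. Pre-incubation 20 min–1 hr with test compound (1–100 μM final) or DMSO; NAD+ (5 mM final) started reaction; NADH at 340 nm for 5 min. KI by Morrison equation; triplicates, 3–5 experiments.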

[4] = target: T4, RALDH2 activity in chick choroid cytosol fractions (Gallus gallus, UniProt O93344); format: biochemical
T4 sequence (O93344 1-518): T1 sequence (O93344 1-518)
In short: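 Choroidal cytosol from control and 4-day recovering chick eyes was pre-incubated 20 min at 37°C with test compound (0–6 μM) or DMSO. Reaction was started with NAD+ (4 mM) and all-trans-retinaldehyde (25 μM), run 30 min at 37°C under dim red light, stopped with ice and methanol. ATRA was quantified by HPLC.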

[5] = Stability of DAR on storage and under assay conditions; format: physicochemical

effect on ATRA synthesis in living, intact choroids from control eyes [1]	Protection of RALDH2 activity by all-trans-retinaldehyde in the pre-incubation ([2]; 250 nM DAR + 250 μM RAL)	RALDH2 activity at enzyme concentrations below the DAR concentration ([2]; DAR 150 nM, RALDH2 46 – 91 nM)	Ki [3] [nM]	IC50 [4] [nM]	inhibition of RALDH2 activity in control choroid lysates ([4]; 0.10 – 6 μM DAR, 20 min pre-incubation at 37°C, control eyes, vs vehicle)	light stability ([5]; ambient light)	stability under assay conditions ([5]; dark, 25°C and 37°C)	storage stability ([5]; stored in the dark and at −80°)	SMILES
no significant effect	–	–	–	–	–	–	–	–	O=C(NCCCCCCCCNC(=O)C(Cl)Cl)C(Cl)Cl [WIN 18446, reference compound]
no significant effect	No protection	completely inhibited	> 100000	20.7	92 – 99%	prone to photoisomerization	at least three days	at least three months	CC1=C(/C=C/C(C)=C/C=C/C(C)=C/C(=O)C(Cl)Cl)C(C)(C)CCC1 [DAR, (3E,5E,7E,9E)-1,1-dichloro-4,8-dimethyl-10-(2,6,6-trimethylcyclohex-1-en-1-yl)deca-3,5,7,9-tetraen-2-one]
